PubChem BioAssay
Active and inactive are the calls of the source. Rule as the data show it, unless noted: active = inhibition above about 31%; inactive = the rest.

Legend:
[1] = HUVEC growth inhibition – cell-based, human, primary screen (AID 575;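 active = viability at or below 30% in both replicate assays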;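 also: 100% = median of untreated cell wells with 0.1% DMSO on each plate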); conditions: HUVEC proliferation, CellTiter-Glo luminescence, 72 h; at 10 µM; stronger effect = lower value
Method in brief: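 Test system: primary human umbilical vein endothelial cells; medium: endothelial basal medium with 2% FBS plus growth supplements; dosing: 10 µM compound only; times: 72 h treatment at 37 °C; signal: CTG luminescence; read-out: % viability relative to median vehicle-well signal on each plate; control set: vehicle and MePR control wells; plate: 384-well, collagen-coated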

[2] = growth inhibitors of H69AR lung tumor, primary screen, human, duplicate replicates (AID 580;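 active = viability at or under a set limit in both replicates, limit being median viability minus 3 SD, cut at about 48% in these data, passing the limit was not always enough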;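 also: 100% = mean luminescence of untreated wells and 0% = no signal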); conditions: H69AR lung tumor cells viability, ATP luminescence, 72 h; at 10 µM; stronger effect = lower value
[3] = reversal of MRP1-mediated doxorubicin resistance, pilot screen, H69AR cells, doxorubicin co-treatment (AID 601;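 active = viability loss from added drug above about 55%, and viability with drug at most 40%, in both replicates, limit read from the data, passing the limit was not always enough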); conditions: CellTiter-Glo, 72 h, at 10 µM; for differential viability (reversal): stronger effect = higher value
[4] = 384-well plate pilot, post-Golgi transport modulator project, inhibition of yeast transport mutant growth (AID 636); conditions: absorbance 615 nm, about 18 h, stronger effect = higher value
[5] = growth suppression of yeast trafficking mutant, preliminary HTS, modulators of trafficking downstream of Golgi apparatus project, 1536-format plate, OD 615 nm (AID 637; in the data active = inhibition above about 30%); conditions: yeast transport mutant growth, absorbance 615 nm, 18 h; stronger effect = higher value
[6] = H69AR cells + 2 uM doxorubicin, measured here: viability with 2 uM doxorubicin, stronger effect = lower value
[7] = H69AR cells, compound alone cytotoxicity

Structure (SMILES)	viability [1]	viability [2]	differential viability (reversal) ([3]; H69AR cells + 2 uM doxorubicin)	viability [3, 6] [%]	viability [3, 7] [%]	inhibition [4]	inhibition [5]
CS(=O)(=O)N(CC(=O)NC1CC1)c1cccc(F)c1	86.5% (inactive)	90% (inactive)	5.87% (inactive)	84.1	90	-5.19% (inactive)	0% (inactive)
COC(=O)c1ccc(C2CC(=O)Nc3cc(OC)c(OC)c(OC)c32)cc1 (stereo unspecified)	83.6% (inactive)	89.4% (inactive)	11.6% (inactive)	77.8	89.4	-3.47% (inactive)	0.63% (inactive)
Cn1cnc2c1c(=O)n(Cc1cccc(Br)c1)c(=O)n2C	90.3% (inactive)	86.9% (inactive)	4.32% (inactive)	82.6	86.9	-4% (inactive)	5.24% (inactive)
CCOC(=O)C1C(=O)NC(SCC(=O)Nc2nccs2)=C(C#N)C1c1ccccc1OCC (stereo unspecified)	76.2% (inactive)	71.3% (inactive)	-1.05% (inactive)	72.3	71.3	-1.45% (inactive)	7.78% (inactive)
COCC(=O)NC(c1ccccc1)c1ccccc1	86.1% (inactive)	89.5% (inactive)	12.2% (inactive)	77.3	89.5	-5.84% (inactive)	3.81% (inactive)
N#CCc1nc(CSc2nc3ccccc3s2)cs1	99.1% (inactive)	91.3% (inactive)	8.82% (inactive)	82.4	91.3	-1.04% (inactive)	3.02% (inactive)
Cc1csc(OCc2ccc(C#N)cc2)n1	98.6% (inactive)	101% (inactive)	16.2% (inactive)	85	101	-5.32% (inactive)	3.97% (inactive)
Cc1ccccc1Cn1nc(C)c(NC(=O)c2noc3c2CCCC3)c1C	75.7% (inactive)	97.3% (inactive)	2.39% (inactive)	95	97.3	-3.12% (inactive)	-10.3% (inactive)
COc1ccc(-c2noc(C3CCCN(C(=O)CCc4ccccc4)C3)n2)cc1 (stereo unspecified)	68.3% (inactive)	84.3% (inactive)	-5.7% (inactive)	90	84.3	-1.97% (inactive)	11.1% (inactive)
CCn1nnc(NC(=O)c2ccccc2Br)n1	103% (inactive)	99.9% (inactive)	10.5% (inactive)	89.4	99.9	-8.93% (inactive)	2.86% (inactive)
CCOc1ccccc1OCC(=O)NCc1ccco1	84.3% (inactive)	85.3% (inactive)	0.205% (inactive)	85.1	85.3	-3.6% (inactive)	-0.32% (inactive)
CCCc1ccc(C(C)NC(=O)c2cnccn2)cc1 (stereo unspecified)	87.3% (inactive)	100% (inactive)	16.6% (inactive)	83.5	100	-5.26% (inactive)	2.06% (inactive)
CCc1nc(C)ccc1OCC(=O)O	102% (inactive)	93% (inactive)	-12.6% (inactive)	106	93	4.8% (inactive)	2.7% (inactive)
O=C(CCCCn1c(=O)[nH]c2ccsc2c1=O)NCc1cccnc1	96.3% (inactive)	99.1% (inactive)	2.01% (inactive)	97.1	99.1	-1.18% (inactive)	-0.63% (inactive)
O=C(CN1CCN(c2ncc(C(F)(F)F)cc2Cl)CC1)Nc1ccc2c(c1)OCO2	85.7% (inactive)	93.2% (inactive)	0.28% (inactive)	92.9	93.2	0.65% (inactive)	-4.29% (inactive)
Cc1[nH]nc2c1C1(CCN(C(=O)c3ccccc3)CC1)C(C#N)=C(N)O2	104% (inactive)	98.7% (inactive)	3.04% (inactive)	95.7	98.7	0.52% (inactive)	6.83% (inactive)
COCc1[nH]nc2c1C(C1C=CCCC1)C(C#N)=C(N)O2 (stereo unspecified)	68.9% (inactive)	94.6% (inactive)	-4.19% (inactive)	98.8	94.6	-2.5% (inactive)	-1.11% (inactive)
CC1CCN(CCC(=O)Nc2ccc(Br)cc2)CC1	88.6% (inactive)	89.2% (inactive)	8.88% (inactive)	80.4	89.2	-4.47% (inactive)	0.32% (inactive)
CCOC(=O)NC(c1ccccc1)C1CCCCC1=O (stereo unspecified)	103% (inactive)	94.2% (inactive)	5.88% (inactive)	88.3	94.2	-3.64% (inactive)	0.32% (inactive)

Structure (SMILES)	viability [1]	viability [2]	differential viability (reversal) ([3]; H69AR cells + 2 uM doxorubicin)	viability [3, 6] [%]	viability [3, 7] [%]	inhibition [4]	inhibition [5]
C=CCn1c(Cc2csc(N)n2)nnc1SCC(=O)OCC	103% (inactive)	91.9% (inactive)	-4.66% (inactive)	96.6	91.9	-2.63% (inactive)	-6.67% (inactive)
CCOc1ccc(-c2nc(C#N)c(N3CCN(C)CC3)o2)cc1	82.1% (inactive)	97.6% (inactive)	0.87% (inactive)	96.7	97.6	-1.6% (inactive)	11.3% (inactive)
CC(C)C1N=C2c3ccccc3N=C(SCC(=O)NCCc3ccc(S(N)(=O)=O)cc3)N2C1=O (stereo unspecified)	82.8% (inactive)	86.7% (inactive)	4.46% (inactive)	82.3	86.7	-2.47% (inactive)	4.13% (inactive)
CC1(C)NC(=O)N(CC(O)CN2CCCCC2)C1=O (stereo unspecified)	105% (inactive)	93.1% (inactive)	-2.85% (inactive)	96	93.1	-3.73% (inactive)	-4.92% (inactive)
CCc1nnc(NC(=O)CSc2nnc(Cc3ccccc3)n2-c2ccc(OC)cc2)s1	92.9% (inactive)	84.6% (inactive)	-6.38% (inactive)	90.9	84.6	-5.79% (inactive)	-0.63% (inactive)
CCCN(CCO)Cc1cccc(Br)c1	101% (inactive)	99.1% (inactive)	5.32% (inactive)	93.8	99.1	-6.05% (inactive)	3.65% (inactive)
COc1cc(CN2CCC(C(=O)NC3CCCC3)CC2)ccc1O	109% (inactive)	94.7% (inactive)	9.49% (inactive)	85.2	94.7	-4% (inactive)	0.79% (inactive)
O=C(C1CC2CCC1C2)N1CCN(Cc2ccc3c(c2)OCO3)CC1 (stereo unspecified)	103% (inactive)	99.2% (inactive)	13.9% (inactive)	85.3	99.2	-4.68% (inactive)	3.33% (inactive)
CCCS(=O)(=O)N1CCN(C(=O)CCC2CCCC2)CC1	101% (inactive)	85% (inactive)	0.865% (inactive)	84.1	85	-3.29% (inactive)	-1.11% (inactive)
COc1ccccc1NC(=O)N1CCN(c2ccccc2F)CC1	108% (inactive)	93.8% (inactive)	19.5% (inactive)	74.3	93.8	-5.87% (inactive)	1.11% (inactive)
N=c1ncn(CC(O)CN2CCOCC2)c2nc(N3CCOCC3)[nH]c12 (stereo unspecified)	92.6% (inactive)	98.6% (inactive)	12.4% (inactive)	86.2	98.6	0.4% (inactive)	-1.9% (inactive)
C=C(C)Cn1c(CCNC(=O)CC)nc2ccccc21	100% (inactive)	104% (inactive)	12.7% (inactive)	91.4	104	-3.95% (inactive)	-0.63% (inactive)
Cc1nn(Cc2ccccc2)c(C)c1NC(=O)CCC(=O)O	110% (inactive)	89.4% (inactive)	-8.23% (inactive)	97.7	89.4	3.42% (inactive)	-1.75% (inactive)
O=C(Oc1ccccc1)c1cccc(COC(=O)c2cnccn2)c1	84.9% (inactive)	103% (inactive)	14.2% (inactive)	88.4	103	-6.13% (inactive)	4.13% (inactive)
O=C1c2ccccc2NC(c2ccco2)N1O (stereo unspecified)	97.2% (inactive)	96.5% (inactive)	9.15% (inactive)	87.3	96.5	-3.38% (inactive)	0.32% (inactive)
CCSC1=C(C#N)C(c2cccc(OC)c2)CC(=O)N1 (stereo unspecified)	85.5% (inactive)	101% (inactive)	8.71% (inactive)	92.6	101	0.53% (inactive)	-1.9% (inactive)
Cn1c(=O)c2c(nc(SCC(=O)NCc3ccc4c(c3)OCO4)n2Cc2ccccc2)n(C)c1=O	93.4% (inactive)	92.6% (inactive)	-7.06% (inactive)	99.7	92.6	0.26% (inactive)	-4.13% (inactive)
CN(c1cccc(NC(=O)COc2ccccc2)c1)S(C)(=O)=O	108% (inactive)	96% (inactive)	-3.07% (inactive)	99	96	4.47% (inactive)	0.32% (inactive)
COc1cccc(C(=O)CSc2nnc(COc3cccc4cccnc34)o2)c1	90.3% (inactive)	81% (inactive)	-2.74% (inactive)	83.7	81	4.87% (inactive)	-7.94% (inactive)
